≈ marks a conversion by molar mass, not a printed value.
How the values were obtained:
Format in all cases: functional
[1] = tested on: Escherichia coli; assay: Antibacterial activity against Escherichia coli ATCC 25922 after 24 hrs by broth dilution method; conditions: ATCC 25922, 24 h
How it was run: (§1)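 Nutrient broth containing logarithmic twofold serial dilutions of compound, inoculated with about 5 × 10⁵ CFU/mL of actively dividing bacteria, incubated 24 h at 37 °C. Growth was read visually and spectrophotometrically. MIC was the lowest concentration (highest dilution) that arrested growth. Ciprofloxacin served as standard.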

[2] = tested on: Klebsiella pneumoniae; assay: Antibacterial activity against Klebsiella pneumoniae after 24 hrs by broth dilution method; how it was run: as §1
[3] = tested on: Candida albicans; assay: Antifungal activity against Candida albicans after 48 hrs by […]
[4] = tested on: Mycobacterium tuberculosis; assay: Antitubercular activity against Mycobacterium tuberculosis H37Rv after 7 days by resazurin microtiter assay; conditions: 168 h
[5] = tested on: Pseudomonas aeruginosa; assay: Antibacterial activity against Pseudomonas aeruginosa ATCC 27853 after 24 hrs by broth dilution method; conditions: ATCC 27853, 24 h; how it was run: as §1
[6] = tested on: Staphylococcus aureus; assay: Antibacterial activity against Staphylococcus aureus ATCC 25923 after 24 hrs by broth dilution method; conditions: ATCC 25923, 24 h; how it was run: as §1

Row | Compound | MIC [1] [µg/mL] | MIC [2] [µg/mL] | MIC [3] [µg/mL] | MIC [4] [µg/mL] | MIC [5] [µg/mL] | MIC [6] [µg/mL]
1 | Brc1cc(-c2nnc(/C=C/C3=COc4ccccc4C3)o2)[nH]c1Br | 3.12 (≈ 6.96 µM) | 100 (≈ 223 µM) | 12.5 (≈ 27.8 µM) | 2 (≈ 4.45 µM) | 12.5 (≈ 27.8 µM) | 1.56 (≈ 3.47 µM)
2 | COc1ccc(-c2nnc(-c3cc(Br)c(Br)[nH]3)o2)cc1 | 3.12 (≈ 7.83 µM) | 100 (≈ 251 µM) | 12.5 (≈ 31.3 µM) | 56.5 (≈ 142 µM) | 6.25 (≈ 15.7 µM) | 3.12 (≈ 7.83 µM)
3 | Brc1cc(-c2nnc(Sc3ccccc3)o2)[nH]c1Br | 12.5 (≈ 31.2 µM) | 100 (≈ 249 µM) | 6.25 (≈ 15.6 µM) | 23.5 (≈ 58.6 µM) | 25 (≈ 62.3 µM) | 12.5 (≈ 31.2 µM)
4 | Nc1ccc(-c2nnc(-c3cc(Br)c(Br)[nH]3)o2)cc1 | 1.56 (≈ 4.06 µM) | 100 (≈ 260 µM) | 12.5 (≈ 32.5 µM) | 16.5 (≈ 43 µM) | 6.25 (≈ 16.3 µM) | 3.12 (≈ 8.14 µM)
5 | Brc1cc(-c2nnc(-c3cc(Br)c(Br)[nH]3)o2)[nH]c1Br | 1.56 (≈ 3.02 µM) | 100 (≈ 194 µM) | 1.56 (≈ 3.02 µM) | 3.5 (≈ 6.79 µM) | 6.25 (≈ 12.1 µM) | 1.56 (≈ 3.02 µM)
6 | O=C(O)c1cn(C2CC2)c2cc(N3CCNCC3)c(F)cc2c1=O [CIPROFLOXACIN] | – | 1.56 (≈ 4.71 µM) | – | – | 3.12 (≈ 9.43 µM) | 1.56 (≈ 4.71 µM)
7 | CSc1nnc(-c2cc(Br)c(Br)[nH]2)o1 | 12.5 (≈ 36.9 µM) | 100 (≈ 295 µM) | 12.5 (≈ 36.9 µM) | 89.5 (≈ 264 µM) | 25 (≈ 73.7 µM) | 12.5 (≈ 36.9 µM)
8 | Oc1ccc(-c2nnc(-c3cc(Br)c(Br)[nH]3)o2)cc1 | 12.5 (≈ 32.5 µM) | 100 (≈ 260 µM) | 12.5 (≈ 32.5 µM) | 25 (≈ 64.9 µM) | 6.25 (≈ 16.2 µM) | 12.5 (≈ 32.5 µM)
9 | Brc1cc(-c2nnc(-c3ccncc3)o2)[nH]c1Br | 12.5 (≈ 33.8 µM) | 100 (≈ 270 µM) | 12.5 (≈ 33.8 µM) | 3.5 (≈ 9.46 µM) | 12.5 (≈ 33.8 µM) | 1.56 (≈ 4.22 µM)
10 | Clc1ccc(-c2nnc(-c3cc(Br)c(Br)[nH]3)o2)cc1 | 1.56 (≈ 3.87 µM) | 100 (≈ 248 µM) | 12.5 (≈ 31 µM) | 9.5 (≈ 23.5 µM) | 6.25 (≈ 15.5 µM) | 1.56 (≈ 3.87 µM)
11 | NNC(=O)c1ccncc1 [ISONIAZID] | – | – | – | 0.4 (≈ 2.92 µM) | – | –
12 | CCSc1nnc(-c2cc(Br)c(Br)[nH]2)o1 | 12.5 (≈ 35.4 µM) | 100 (≈ 283 µM) | 12.5 (≈ 35.4 µM) | 118 (≈ 334 µM) | 25 (≈ 70.8 µM) | 12.5 (≈ 35.4 µM)
13 | COc1cc(/C=C/c2nnc(-c3cc(Br)c(Br)[nH]3)o2)ccc1O | 12.5 (≈ 28.3 µM) | 100 (≈ 227 µM) | 12.5 (≈ 28.3 µM) | 112 (≈ 255 µM) | 12.5 (≈ 28.3 µM) | 1.56 (≈ 3.54 µM)
14 | Brc1cc(-c2nnc(/C=C/c3ccccc3)o2)[nH]c1Br | 12.5 (≈ 31.6 µM) | 100 (≈ 253 µM) | 12.5 (≈ 31.6 µM) | 78.5 (≈ 199 µM) | 6.25 (≈ 15.8 µM) | 3.12 (≈ 7.91 µM)
15 | Clc1ccc(-c2nnc(-c3cc(Br)c(Br)[nH]3)o2)c(Cl)c1 | 12.5 (≈ 28.5 µM) | 100 (≈ 228 µM) | 12.5 (≈ 28.5 µM) | 1.6 (≈ 3.65 µM) | 6.25 (≈ 14.3 µM) | 6.25 (≈ 14.3 µM)
16 | O=[N+]([O-])c1ccc(-c2nnc(-c3cc(Br)c(Br)[nH]3)o2)cc1 | 1.56 (≈ 3.77 µM) | 100 (≈ 242 µM) | 1.56 (≈ 3.77 µM) | 9 (≈ 21.7 µM) | 6.25 (≈ 15.1 µM) | 1.56 (≈ 3.77 µM)
17 | O=C(CSc1nnc(-c2cc(Br)c(Br)[nH]2)o1)c1ccccc1 | 3.12 (≈ 7.05 µM) | 100 (≈ 226 µM) | 1.56 (≈ 3.52 µM) | 1.5 (≈ 3.39 µM) | 12.5 (≈ 28.2 µM) | 12.5 (≈ 28.2 µM)
18 | Fc1ccc(Cl)c(-c2nnc(-c3cc(Br)c(Br)[nH]3)o2)c1 | 1.56 (≈ 3.7 µM) | 100 (≈ 237 µM) | 12.5 (≈ 29.7 µM) | 6.5 (≈ 15.4 µM) | 6.25 (≈ 14.8 µM) | 1.56 (≈ 3.7 µM)
19 | Brc1cc(-c2nnc(-c3ccccc3)o2)[nH]c1Br | 12.5 (≈ 33.9 µM) | 100 (≈ 271 µM) | 12.5 (≈ 33.9 µM) | 98.7 (≈ 267 µM) | 6.25 (≈ 16.9 µM) | 6.25 (≈ 16.9 µM)
20 | Oc1ccccc1-c1nnc(-c2cc(Br)c(Br)[nH]2)o1 | 3.12 (≈ 8.12 µM) | 100 (≈ 260 µM) | 6.25 (≈ 16.2 µM) | 36.5 (≈ 94.8 µM) | 12.5 (≈ 32.5 µM) | 1.56 (≈ 4.05 µM)
21 | Sc1nnc(-c2cc(Br)c(Br)[nH]2)o1 | 12.5 (≈ 38.5 µM) | 100 (≈ 308 µM) | 12.5 (≈ 38.5 µM) | 54.5 (≈ 168 µM) | 12.5 (≈ 38.5 µM) | 12.5 (≈ 38.5 µM)
22 | O=C(Cc1ccccc1)c1nnc(-c2cc(Br)c(Br)[nH]2)o1 | 3.12 (≈ 7.6 µM) | 100 (≈ 243 µM) | 12.5 (≈ 30.4 µM) | 146 (≈ 355 µM) | 12.5 (≈ 30.4 µM) | 3.12 (≈ 7.6 µM)
23 | C[C@@H]1[C@H](O)[C@@H](C)/C=C/C=C/C=C/C=C/C=C/C=C/C=C/[C@H](O[C@@H]2O[C@H](C)[C@@H](O)[C@H](N)[C@@H]2O)C[C@@H]2O[C@](O)(C[C@@H](O)C[C@@H](O)[C@H](O)CC[C@@H](O)C[C@@H](O)CC(=O)O[C@H]1C)C[C@H](O)[C@H]2C(=O)O [AMPHOTERICIN B] | – | – | 1.56 (≈ 1.69 µM) | – | – | –

From ChEMBL document CHEMBL2150987, “Synthesis and evaluation of novel 1,3,4-oxadiazole derivatives of marine bromopyrrole alkaloids as antimicrobial agent” (2012)
